From ChEMBL document CHEMBL1125287, “Synthesis and antifolate evaluation of the 10-propargyl derivatives of 5-deazafolic acid, 5-deazaaminopterin, and 5-methyl-5-deazaaminopterin” (J Med Chem, 1992)
Blank lines part the entries; values can stand above or below the compound they belong to.

Experiments:
HL-60 = assay: The compound was tested for its growth inhibitory activity against HL60 cells.; type: functional, cell-based; conditions: Homo sapiens
L1210 [1] = assay: The compound was tested for its growth inhibitory activity against L1210 cells; type: functional, cell-based; conditions: Mus musculus
CCRF S-180 = assay: The compound was tested for its growth inhibitory activity against S180 cells.; type: functional, cell-based; conditions: Mus musculus
Dihydrofolate reductase = molecular target: T1, Dihydrofolate reductase (Mus musculus, UniProt P00375); assay: The compound was tested for its inhibitory activity against dihydrofolate reductase(DHFR) derived from L1210 cells.; type: cell-based
T1 sequence (P00375 whole entry): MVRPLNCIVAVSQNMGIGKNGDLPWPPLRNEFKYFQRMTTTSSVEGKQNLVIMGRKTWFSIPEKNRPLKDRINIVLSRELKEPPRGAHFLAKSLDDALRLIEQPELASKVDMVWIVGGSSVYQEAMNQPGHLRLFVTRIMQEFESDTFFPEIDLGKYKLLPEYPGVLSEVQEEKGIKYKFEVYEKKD

L1210 [2] = assay: Km value for its transport after influx into L1210 cells; type: functional, cell-based; conditions: Mus musculus
L1210 [3] = assay: k value for its transport after efflux through L1210 cells; type: functional, Mus musculus
Thymidylate synthase [4] = molecular target: T2, Thymidylate synthase (Homo sapiens, UniProt P04818); assay: The compound was tested for its inhibitory activity against thymidylate synthase(TS) derived from K562 cells.; type: cell-based
Thymidylate synthase [5] = molecular target: T3, Thymidylate synthase (Lactobacillus casei, UniProt P00469); assay: The compound was tested for its inhibitory activity (IC50) against thymidylate synthase(TS) derived from Lactobacillus casei; parameters: species or system Lacticaseibacillus casei
T3 sequence (P00469 whole entry): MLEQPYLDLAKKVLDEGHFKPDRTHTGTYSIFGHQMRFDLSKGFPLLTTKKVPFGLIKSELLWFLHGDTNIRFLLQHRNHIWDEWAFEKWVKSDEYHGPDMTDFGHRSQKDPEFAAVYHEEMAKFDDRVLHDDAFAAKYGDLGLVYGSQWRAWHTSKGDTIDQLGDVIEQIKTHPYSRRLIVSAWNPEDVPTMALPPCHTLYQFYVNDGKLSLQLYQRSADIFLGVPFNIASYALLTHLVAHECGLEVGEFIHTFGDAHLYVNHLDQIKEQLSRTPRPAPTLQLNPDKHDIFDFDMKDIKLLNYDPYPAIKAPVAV

Mus musculus [6] = assay: Antitumor effect (3 mg/kg) against EO771 mammary adenocarcinoma in mice measured as Average weight change on day 14.; type: functional
Summary of the method: (§1)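 Mice implanted with EO771 mammary adenocarcinoma were dosed once daily for 5 days, starting 1 day after tumor implantation, with 10 mice per group. On day 7 and day 14 the following were recorded: average body weight change in grams, toxic deaths, tumor-free animals and average tumor volume. Volume was calculated as 4/3πr³ in mm³, and T/C is treated/control volume.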

Mus musculus [7] = assay: Antitumor effect (3 mg/kg) against EO771 mammary adenocarcinoma in mice measured as Average weight change on day 7.; type: functional; summary of the method: as §1
Mus musculus [8] = assay: Antitumor effect (3 mg/kg) against EO771 mammary adenocarcinoma in mice measured as toxic deaths out of 10 mice tested; type: functional
Summary of the method: (§2)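 EO771 mammary adenocarcinoma implanted in mice, 10 animals per group. Dosing was once daily for 5 days, starting 1 day after tumor implantation. Toxic deaths were counted over the total on the evaluation day (day 7 or day 14), together with average weight change, tumor volume (4/3πr³, treated/control) and tumor-free animals.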

Mus musculus [9] = assay: Antitumor effect (3 mg/kg) against EO771 mammary adenocarcinoma in mice measured as Tumor free/total on day 14; type: functional; summary of the method: as §1
Mus musculus [10] = assay: Antitumor effect (3 mg/kg) against EO771 mammary adenocarcinoma in mice measured as Tumor free/total on day 7.; type: functional; summary of the method: as §1
Mus musculus [11] = assay: Antitumor effect (3 mg/kg) against EO771 mammary adenocarcinoma in mice measured as T/C(treated/control) on day 14.; type: functional; summary of the method: as §1
Mus musculus [12] = assay: Antitumor effect (3 mg/kg) against EO771 mammary adenocarcinoma in mice measured as T/C(treated/control) on day 7.; type: functional; summary of the method: as §1
Mus musculus [13] = assay: Antitumor effect (3 mg/kg) against EO771 mammary adenocarcinoma in mice measured as Toxic deaths/total on day 14.; type: functional; summary of the method: as §2
Mus musculus [14] = assay: Antitumor effect (36 mg/kg) against EO771 mammary adenocarcinoma in mice measured as average weight change on day 14.; type: functional; summary of the method: as §1
Mus musculus [15] = assay: Antitumor effect (36 mg/kg) against EO771 mammary adenocarcinoma in mice measured as Tumor free/total on day 14.; type: functional; summary of the method: as §1
Mus musculus [16] = assay: Antitumor effect (36 mg/kg) against EO771 mammary adenocarcinoma in mice measured as Tumor free/total on day 7.; type: functional; summary of the method: as §1
Mus musculus [17] = assay: Antitumor effect (36 mg/kg) against EO771 mammary adenocarcinoma in mice measured as T/C(treated/control) on day 14.; type: functional; summary of the method: as §1
Mus musculus [18] = assay: Antitumor effect (36 mg/kg) against EO771 mammary adenocarcinoma in mice measured as T/C(treated/control) on day 7.; type: functional; summary of the method: as §1
Mus musculus [19] = assay: Antitumor effect (36 mg/kg) against EO771 mammary adenocarcinoma in mice measured as Toxic deaths/total on day 14.; type: functional; summary of the method: as §2
Mus musculus [20] = assay: Antitumor effect (36 mg/kg) against EO771 mammary adenocarcinoma in mice measured as toxic deaths out of 10 mice tested; type: functional; summary of the method: as §2
Mus musculus [21] = assay: Antitumor effect (36 mg/kg) against EO771 mammary adenocarcinoma in mice measured as average weight change on day 7; type: functional; summary of the method: as §1
Thymidylate synthase [22] = molecular target: T2, Thymidylate synthase; assay: The compound was tested for its inhibitory activity against thymidylate synthase(TS) derived from H35F/F cells.

T2 sequence (P04818 whole entry): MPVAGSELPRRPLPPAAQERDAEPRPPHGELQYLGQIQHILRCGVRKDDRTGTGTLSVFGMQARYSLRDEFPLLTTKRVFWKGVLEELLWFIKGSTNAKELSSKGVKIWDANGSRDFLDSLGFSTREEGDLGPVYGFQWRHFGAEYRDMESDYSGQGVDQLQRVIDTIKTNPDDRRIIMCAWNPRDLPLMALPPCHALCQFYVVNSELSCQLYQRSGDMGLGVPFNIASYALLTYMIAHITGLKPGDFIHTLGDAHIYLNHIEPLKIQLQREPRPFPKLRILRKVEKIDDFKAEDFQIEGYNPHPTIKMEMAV

IC50 (HL-60): 5290 nM
IC50 (L1210 [1]): 2610 nM
IC50 (CCRF S-180): 1970 nM
SMILES: C#CCN(Cc1ccc2[nH]c(N)nc(=O)c2c1)c1ccc(C(=O)NC(CCC(=O)O)C(=O)O)cc1 (stereo not given)

Ki (Dihydrofolate reductase): 0.00585 nM
IC50 (L1210 [1]): 0.64 nM
SMILES: C#CCN(Cc1cnc2nc(N)nc(N)c2c1)c1ccc(C(=O)NC(CCC(=O)O)C(=O)O)cc1 (stereo not given)
Km (L1210 [2]): 1.8 µM
k (L1210 [3]): 0.23 min⁻¹

IC50 (Thymidylate synthase [4]): 2400 nM
SMILES: C#CCN(Cc1ccc2nc(N)nc(O)c2n1)c1ccc(C(=O)NC(CCC(=O)O)C(=O)O)cc1 (stereo not given)

IC50 (Thymidylate synthase [5]): 3900 nM
SMILES: C#CCN(Cc1cnc2nc(N)[nH]c(=O)c2n1)c1ccc(C(=O)NC(CCC(=O)O)C(=O)O)cc1 (stereo not given)

More lines, now with the values behind:

SMILES: CN(Cc1cnc2nc(N)nc(N)c2n1)c1ccc(C(=O)N[C@@H](CCC(=O)O)C(=O)O)cc1 [METHOTREXATE]
Km (L1210 [2]): 4.86 µM
AWC (Mus musculus [6]): 0.8 g
AWC (Mus musculus [7]): -0.4 g
Toxic deaths (Mus musculus [8]): 0
Tumor free/total (Mus musculus [9]): 0
Tumor free/total (Mus musculus [10]): 0
T/C (Mus musculus [11]): 0.79
T/C (Mus musculus [12]): 0.74
k (L1210 [3]): 0.21 min⁻¹
Deaths/total (Mus musculus [13]): 0

SMILES: C#CCN(Cc1cnc2nc(N)nc(N)c2c1C)c1ccc(C(=O)NC(CCC(=O)O)C(=O)O)cc1 (stereo not given)
Ki (Dihydrofolate reductase): 0.00687 nM
Km (L1210 [2]): 0.57 µM
IC50 (L1210 [1]): 0.13 nM
AWC (Mus musculus [14]): -0.6 g
Tumor free/total (Mus musculus [15]): 2
Tumor free/total (Mus musculus [16]): 2
T/C (Mus musculus [17]): 0.08
T/C (Mus musculus [18]): 0.09
Deaths/total (Mus musculus [19]): 0
Toxic deaths (Mus musculus [20]): 0
AWC (Mus musculus [21]): -1.9 g
k (L1210 [3]): 0.24 min⁻¹

SMILES: C#CCN(Cc1cnc2nc(N)nc(O)c2c1)c1ccc(C(=O)NC(CCC(=O)O)C(=O)O)cc1 (stereo not given)
IC50 (HL-60): 721 nM
IC50 (L1210 [1]): 1500 nM
IC50 (CCRF S-180): 2350 nM
IC50 (Thymidylate synthase [22]): 90 nM
